Experimental data collected from several papers.
Compare with care: the assays were run in different laboratories.
Read-out: cell growth or viability

The IC50 of `C=CC(=O)Nc1cc(Nc2nc(N3CCc4sccc4C3)c3sccc3n2)c(OC)cc1N1CCN(C)CC1` is reported as 6.65 µM (NCI-H1975; MTT).
The IC50 of `Cc1cc(=O)c2cc(-c3ccc(OC(F)(F)F)cc3)ccc2[nH]1` is reported as > 10 µM (HEK293).
The IC50 of `C=CC(=O)Nc1cc(Nc2nc(N3CCOCC3)c3sccc3n2)c(OC)cc1N(C)CCN(C)C` is reported as 37.5 µM (NCI-H1975; MTT).
For `Cn1nnc2c(-c3ccccc3)ncn2c1=O`, the IC50 was 14 µM (T98G; resazurin; 7 days).
For `C=CC(=O)Nc1cccc(N2C(=O)OC(C)c3cnc(Nc4ccc(N5CCN(C)CC5)cc4OC)nc32)c1` (stereo not shown), the IC50 was 0.028 µM (TMD8; CCK-8; 72 h).
`Cc1[nH]c(C)c(-c2ccc(-c3ccccc3C(F)(F)F)nc2)c(=O)c1Br` has an IC50 of > 10 µM (HEK293).
For `CC(=O)Oc1ccc2c(CSC(C)=O)cc(=O)oc2c1`, the IC50 was > 20 µM (HEK293; MTT; 36 h).
The IC50 of `C=CC(=O)Nc1cc(Nc2nc(N3CCc4sccc4C3)c3cccnc3n2)c(OC)cc1N1CCSCC1` is reported as 0.312 µM (NCI-H1975; MTT).
With `C[C@H](O)C(=O)CCCCCCC(=O)Nc1cccc(-c2cn(-c3ccccc3)nn2)c1` the IC50 was 15.9 µM (HEK293; XTT).
For `Cc1cc(=O)c(-c2ccc(Oc3cccc(OC(F)(F)F)c3)cc2)c(C)[nH]1`, the IC50 was > 10 µM (HEK293).
With `CC(=O)SCc1cc(=O)oc2cc(O)ccc12` the IC50 was > 20 µM (HEK293; MTT; 36 h).
`O=C1NCCc2[nH]c(-c3ccncc3)cc21` gave an IC50 of 9.6 µM (SK-MEL-28).
`CCOC(=O)c1c(-c2ccccc2)nc2c(sc3ccccc32)c1O` gave an IC50 of > 10 µM (HEK293).
`C=CC(=O)Nc1cc(Nc2nc(N3CCc4sccc4C3)c3cccnc3n2)c(OC)cc1N1CCN(CC)CC1` has an IC50 of 1.36 µM (NCI-H1975; MTT).
With `O=C(c1cc(-c2ccccc2O)on1)N1CCN(C(c2ccccc2)c2ccccc2)CC1` the IC50 was > 10 µM (HEK293).
For `COc1cc(N(C)CCN(C)C)c(NC(=O)/C=C/C(C)C)cc1Nc1nc(Nc2cnn(C)c2)c2sccc2n1`, the IC50 was 0.297 µM (NCI-H1975; MTT).
For `C=CC(=O)N1CCC[C@@H](n2nc(-c3ccc(Oc4ccccc4)cc3)c3c(N)ncnc32)C1`, the IC50 was > 10 µM (CNE2Z).
With `Cc1[nH]c(C)c(-c2ccc(-c3ccc(F)cc3)cc2)c(=O)c1Br` the IC50 was > 10 µM (HEK293).
`CC[C@@H](C)[C@H](N)C(=O)N1Cc2ccccc2C1` gave an IC50 of 0.124 µM (SET-2; ATP luminescence; 48 h).
`Cc1[nH]c(C)c(-c2ccc(OCCSc3ccncc3)cc2)c(=O)c1Br` has an IC50 of > 10 µM (HEK293).
For `C=C(Cl)C(=O)Nc1cc(Nc2nc(N3CCCC3)c3sccc3n2)c(OC)cc1N(C)CCN(C)C`, the IC50 was 0.126 µM (NCI-H1975; MTT).
The IC50 of `CC(C)C[C@H](NC(=O)[C@H](Cc1ccccc1)NC(=O)c1cnccn1)B(O)O` is reported as 0.0053 µM (MKN-1; ATP luminescence).
With `Cc1ncn2c(=O)n(C)nnc12` the IC50 was 6 µM (T98G; resazurin; 7 days).
The IC50 of `CCC(=O)Nc1cc(Nc2nc(N3CCc4sccc4C3)c3cccnc3n2)c(OC)cc1N1CCN(CCO)CC1` is reported as 0.471 µM (NCI-H1975; MTT).
The IC50 of `c1cc(CN2CCN(c3ccncc3)CC2)cc(-c2ccc(-c3nc4ccccc4[nH]3)cc2)c1` is reported as > 10 µM (HEK293).
